From ChEMBL document CHEMBL3352181, “Novel phenyl and pyridyl substituted derivatives of isoindolines: Synthesis, antitumor activity and DNA binding features” (Eur J Med Chem, 2014)
Activity calls are given as the source filed them. The rule behind the calls is not given here.

Key:
Calf thymus DNA [1] = assay: Binding affinity to calf thymus DNA assessed as change in melting temperature at drug/ base pair ratio of 0.5 by spectrophotometry; assay type: nucleic-acid assay; conditions: Bos taurus
In short: (§1)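 CT-DNA absorbance followed at 260 nm from 20 to 100 °C, rising 1 °C per min, in BPE buffer, with or without compound at drug/base-pair ratio 0.25 or 0.5. Tm taken as midpoint of the hyperchromic transition from first-derivative plots. ΔTm is Tm with compound minus Tm of DNA alone.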

[2] = (§2) Antiproliferative activity against human SW620 cells assessed as inhibition of cell proliferation after 72 hrs by MTT assay; assay type: functional, cell-based, SW-620; conditions: Homo sapiens, SW-620, 72 h
In short: (§3)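 Cells grown as monolayers in DMEM with 10% FBS, 2 mM L-glutamine, penicillin/streptomycin, 37 °C, 5% CO2. Seeded at 5000/well on day 0. Compounds added after 24 h as five serial dilutions (0,01 to 100 µM), DMSO ≤0.1%, then 72 h. MTT read-out converted to percentage growth. IC50 by linear regression; quadruplicates in three experiments.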

SW-620 [3] = assay: as §2; assay type: functional, cell-based; in short: as §3
SW-620 [4] = assay: Induction of cell cycle arrest on human SW620 cells assessed as accumulation at subG1 phase at 50 uM after 48 hrs by propidium iodide staining based flow cytometry (reference value: 12.1 +/- 0.3%); assay type: functional; conditions: in the assay text read “after 24 hrs” for “after 48 hrs”
In short: (§4)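 HepG2 or SW620 cells were seeded at 25000 per well. After 24 h they were treated, then harvested 24 or 48 h later. Attached cells were trypsinized, pooled with floating cells, PBS-washed and fixed in 70% ethanol. Cells were stained with PI 1 µg/mL plus RNase A 0.2 µg/mL, and 10 000 events were acquired by flow cytometry. Phase percentages come from DNA histograms, in duplicate, with ANOVA at p < 0.05.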

HeLa = assay: Antiproliferative activity against human HeLa cells assessed as inhibition of cell proliferation after 72 hrs by MTT assay; assay type: functional, cell-based; in short: as §3
SW-620 [5] = assay: Induction of cell cycle arrest on human SW620 cells assessed as accumulation at G2/M phase at 50 uM after 48 hrs by propidium iodide staining based flow cytometry (reference value: 22.5 +/- 0.9%); assay type: functional; conditions: in the assay text read “after 24 hrs” for “after 48 hrs”; in short: as §4
Calf thymus DNA [6] = assay: Binding affinity to calf thymus DNA at 50 uM circular dichroism spectroscopy; assay type: nucleic-acid assay; conditions: Bos taurus
In short: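 CD spectra recorded from 480 to 230 nm, 10 mm path, 20 °C, in BPE buffer. CT-DNA (50 µM) incubated with compound rising from 1 to 60 µM or to 80 µM. Compound without DNA served as the control for intrinsic CD.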

SW-620 [7] = assay: Induction of cell cycle arrest on human SW620 cells assessed as accumulation at S phase at 20 uM after 48 hrs by propidium iodide staining based flow cytometry (reference value: 39.4 +/- 0.2%); assay type: functional; conditions: in the assay text read “after 24 hrs” for “after 48 hrs”; in short: as §4
SW-620 [8] = assay: Induction of cell cycle arrest on human SW620 cells assessed as accumulation at G2/M phase at 20 uM after 48 hrs by propidium iodide staining based flow cytometry (reference value: 22.5 +/- 0.9%); assay type: functional; conditions: in the assay text read “after 24 hrs” for “after 48 hrs”; in short: as §4
SW-620 [9] = assay: Induction of cell cycle arrest on human SW620 cells assessed as accumulation at G1 phase at 50 uM after 48 hrs by propidium iodide staining based flow cytometry (reference value: 38.1 +/- 1.1%); assay type: functional; conditions: in the assay text read “after 24 hrs” for “after 48 hrs”; in short: as §4
[10] = molecular target: T1, DNA topoisomerase 1 (Homo sapiens) (UniProt P11387); assay: Inhibition of human topoisomerase 1 assessed as topoisomerase poison activity by measuring generation of open circular DNA using supercoiled pUC19 DNA at 5 to 50 uM by agarose gel electrophoresis
T1 sequence (whole entry): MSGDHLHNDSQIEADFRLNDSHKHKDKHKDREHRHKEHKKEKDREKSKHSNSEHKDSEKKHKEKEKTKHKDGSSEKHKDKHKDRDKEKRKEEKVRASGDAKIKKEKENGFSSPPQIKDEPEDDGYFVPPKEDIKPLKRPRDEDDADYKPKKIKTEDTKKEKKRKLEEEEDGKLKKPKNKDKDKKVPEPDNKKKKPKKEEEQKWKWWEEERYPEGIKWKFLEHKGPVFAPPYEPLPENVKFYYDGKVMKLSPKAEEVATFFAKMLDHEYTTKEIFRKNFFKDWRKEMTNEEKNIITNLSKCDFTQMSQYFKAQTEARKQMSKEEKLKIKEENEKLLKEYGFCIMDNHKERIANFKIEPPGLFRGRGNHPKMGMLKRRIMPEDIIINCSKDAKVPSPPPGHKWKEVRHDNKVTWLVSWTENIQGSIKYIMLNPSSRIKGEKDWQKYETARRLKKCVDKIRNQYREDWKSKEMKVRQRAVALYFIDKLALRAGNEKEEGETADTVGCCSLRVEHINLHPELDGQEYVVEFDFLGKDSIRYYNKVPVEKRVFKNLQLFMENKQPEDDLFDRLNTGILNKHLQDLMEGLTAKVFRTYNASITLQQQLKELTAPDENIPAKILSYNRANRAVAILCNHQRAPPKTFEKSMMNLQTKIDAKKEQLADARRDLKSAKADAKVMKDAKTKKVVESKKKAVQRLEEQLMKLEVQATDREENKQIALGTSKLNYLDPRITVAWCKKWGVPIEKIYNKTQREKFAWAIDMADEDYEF
In short: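 Supercoiled pUC19 plasmid was incubated with human topoisomerase I and graded compound concentrations. Reactions were stopped with SDS and proteinase K. DNA forms were resolved on 1% agarose in TBE (2 h, 120 V), post-stained with ethidium bromide and photographed under UV. Poisoning was read as appearance of nicked DNA, with camptothecin as the positive control.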

SW-620 [11] = assay: Induction of cell cycle arrest on human SW620 cells assessed as accumulation at S phase at 50 uM after 48 hrs by propidium iodide staining based flow cytometry (reference value: 39.4 +/- 0.2%); assay type: functional; conditions: in the assay text read “after 24 hrs” for “after 48 hrs”; in short: as §4
Nucleic Acid = assay: Induction of DNA intercalation in supercoiled pUC19 DNA in presence of human topoisomerase 1 assessed as effect on topoisomerase 1-mediated DNA relaxation at 5 to 50 uM by agarose gel electrophoresis; assay type: nucleic-acid assay; conditions: Escherichia coli
In short: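 Supercoiled pUC19 incubated with human topoisomerase I and graded compound concentrations. Stopped with SDS/proteinase K. DNA forms resolved on 1% agarose in TBE, 2 h at 120 V, stained post-run with ethidium bromide and viewed under UV. Camptothecin was the topo I poison control.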

BJ = assay: Antiproliferative activity against human BJ cells assessed as inhibition of cell proliferation after 72 hrs by MTT assay; assay type: cell-based; conditions: 72 h; in short: as §3
Calf thymus DNA [12] = assay: Binding affinity to calf thymus DNA assessed as change in melting temperature at drug/ base pair ratio of 0.25 by spectrophotometry; assay type: nucleic-acid assay; conditions: Bos taurus; in short: as §1
HepG2 = assay: Antiproliferative activity against human HepG2 cells assessed as inhibition of cell proliferation after 72 hrs by MTT assay; assay type: functional, cell-based; in short: as §3
MCF7 = assay: Antiproliferative activity against human MCF7 cells assessed as inhibition of cell proliferation after 72 hrs by MTT assay; assay type: functional, cell-based; in short: as §3
SW-620 [13] = assay: Induction of apoptosis in human SW620 cells assessed as enlarged cells level at 50 uM after 24 hrs by Annexin V-Fluos staining based fluorescent microscopy; assay type: functional, cell-based
In short: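 Cells seeded on chamber slides at 4000 per well and treated 24 h (HepG2 at 25 or 50 µM; SW620 at 50 µM). Incubated 15 min with Annexin V-Fluos reagent plus propidium iodide, washed in PBS, and examined by fluorescence microscopy for morphology and labelling.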

SW-620 [14] = assay: Induction of cell cycle arrest on human SW620 cells assessed as accumulation at G1 phase at 20 uM after 48 hrs by propidium iodide staining based flow cytometry (reference value: 38.1 +/- 1.1%); assay type: functional; conditions: in the assay text read “after 24 hrs” for “after 48 hrs”; in short: as §4
SW-620 [15] = assay: Induction of cell cycle arrest on human SW620 cells assessed as accumulation at subG1 phase at 20 uM after 48 hrs by propidium iodide staining based flow cytometry (reference value: 12.1 +/- 0.3%); assay type: functional; conditions: in the assay text read “after 24 hrs” for “after 48 hrs”; in short: as §4

- ΔTm (Calf thymus DNA [1]): 17.3 °C
- IC50 (HeLa; Homo sapiens, HeLa, 72 h): 6.25 µM
- Activity (Calf thymus DNA [6]): Active
- Activity (Nucleic Acid): Active
- ΔTm (Calf thymus DNA [12]): 12.2 °C
- IC50 (HepG2; HepG2, 72 h): 20.5 µM
- IC50 (MCF7; Homo sapiens, MCF7, 72 h): 3.76 µM
SMILES: Cl.c1ccc2c(c1)CN(c1ccc(C3=NCCN3)nc1)/C2=N/c1ccc(C2=NCCN2)nc1
- IC50 [2]: 5.26 µM
- inhibition (SW-620 [3]): Dose-dependent effect
- Activity (SW-620 [4]): 7.8%
- inhibition (HeLa): Dose-dependent effect
- Activity (SW-620 [5]): 41.7%
- Activity (SW-620 [7]): 40.4%
- Activity (SW-620 [8]): 40%
- Activity (SW-620 [9]): 22.1%
- inhibition [10]: inactive
- Activity (SW-620 [11]): 36.2%
- IC50 (BJ; Homo sapiens, BJ): 4.26 µM
- inhibition (INH) (BJ; human, bj): Dose-dependent effect
- inhibition (HepG2): Dose-dependent effect
- inhibition (MCF7): Dose-dependent effect
- Activity (SW-620 [13]): Active
- Activity (SW-620 [14]): 19.6%
- Activity (SW-620 [15]): 7.5%
